The MIC is the lowest concentration that inhibits growth of the organism.

The test system of series [1] is K. pneumoniae NB29017 co-cultured with T. pyriformis. The series is described as follows: T. pyriformis/K. pneumoniae. The format is cell-based, Klebsiella pneumoniae. Particulars: for activity in the Tp/Kp assay: manual pilot screens and D1 analog set.
The subject of series [2] is K. pneumoniae wbbM mutant (NB29018) co-cultured with T. pyriformis. The series is described as follows: Tp/Kp co-culture assay with cell surface-defective wbbM mutant. In kind it is cell-based, Klebsiella pneumoniae. Particulars: Tp threshold 4625–18,500 Tp/mL.
Series [3] can be described thus: Red blood cell hemolysis. Conditions: sheep, erythrocytes from defibrinated sheep blood, pH 7.5. The format is cell-based, sheep.
Series [4] has as its system Staphylococcus aureus. Kind of series: Antibacterial MIC, Gram-positive control. In kind it is cell-based. Particulars: read-out: MIC Sa.
Series [5] relates to K. pneumoniae NB29017. The series is described as follows: Qualitative inhibition of mucoid appearance of colonies on solid LB agar. Conditions: 4 fully mucoid, 0 nonmucoid, by eye. In kind it is cell-based, Klebsiella pneumoniae. The essentials: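 Test compound dissolved in DMSO (12.8 mg/mL stock) and mixed into melted LB agar at 0–16 μg/mL final, then set in six-well plates. Mucoid wild-type NB29017 streaked for single colonies in each well. Plates incubated 18 h at 37 °C, then 2 h at 4 °C. Mucoid appearance scored by eye from 0 (none) to 4 (normal hypermucoid).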

Series [6] in a line: Cytotoxicity in K562 cells. The format is cell-based. Conditions: human.
Where [7] appears, read: read-out: IC50 Tp/Kp, Table 1, freshly dissolved powder, top concentration 20 μM.
[8] abbreviates: read-out: Tp/Kp IC50, Table 2, expressed as μg/mL for comparison to agar values.

Values after ≈ are worked out from the molar mass of the structure shown. Read-outs that look alike come from different tables or passages of the source.

`Oc1nc(S)nnc1-c1cccs1` [B1, OC1N=C(S)N=NC=1C2=CC=CS2]: the “activity in the Tp/Kp assay” value in series [1] was “active”.
Same read-out and setting: then `COc1nc(SC)nnc1C` [Di, COc1nc(nnc1C)SC], with “inactive”.
Same read-out and setting: then `Cc1cc(O)c(C)c(O)c1C(=O)O` [compound 9, Cc1cc(O)c(C)c(O)c1C(O)=O], with “active”.
The same measure, in the same setting: under `O=C(O)c1ccccc1O` [compound 10, OC(=O)c1ccccc1O] stands “active”; under `Cc1cccc(O)c1C(=O)O` [compound 16, Cc1cccc(O)c1C(O)=O], “active”.
In the case of `Cc1nnc(-c2ccccc2)nc1O` [compound 34, Cc1nnc(nc1O)c2ccccc2], the “activity in the Tp/Kp assay” value in series [1] was “active”. Further, in series [2], the “activity in the Tp/Kp wbbM assay” value is “retained activity”.
Take `Cc1nnc(SCC(=O)Nc2ccc(Br)cc2)nc1O` [compound 35, Cc1nnc(nc1O)SCC(=O)Nc2ccc(Br)cc2]: the “activity in the Tp/Kp assay” value in series [1] was “active”. The “activity in the Tp/Kp wbbM assay” value in series [2] is “retained activity”.
Molecule `CCOc1ccc2nc(NC(=O)c3cc(=O)c4ccc(C)cc4o3)sc2c1` [compound 65, CCOc4ccc3N=C(NC(=O)C2=CC(=O)c1ccc(C)cc1O2)Sc3c4] came in with a hemolysis at 1 h in series [3] of 1.5%. The minimal inhibitory concentration (MIC) in series [4] is over 128 µg/mL. Besides, the “qualitative score on solid medium” value in series [5] (1 μg/mL compound in agar) is given as 2; in series [5] (2 μg/mL compound in agar) it was 2; in series [5] (4 μg/mL compound in agar), 2; in series [5] (8 μg/mL compound in agar), 2; in series [5] (16 μg/mL compound in agar), 1. The IC50 in series [1] (setting [7]) was 0.07 µM; in series [1] (setting [8]), 0.03 µg/mL; in series [6], over 168 µM.
As for `O=C(Nc1nnc(Cl)s1)c1ccco1` [compound 67, O=C(NC1=NN=C(Cl)S1)C2=CC=CO2], in series [3], the hemolysis at 1 h came out at 1.5%. In addition, the minimal inhibitory concentration (MIC) in series [4] is over 128 µg/mL. In addition, the “qualitative score on solid medium” value in series [5] (1 μg/mL compound in agar) was found to be 1; in series [5] (2 μg/mL compound in agar) it was 0; in series [5] (4 μg/mL compound in agar) it was 0; in series [5] (8 μg/mL compound in agar) it was 0; in series [5] (16 μg/mL compound in agar), 0. Moreover, the IC50 was 0.49 µM in series [1] (setting [7]), 0.11 µg/mL in series [1] (setting [8]) and over 557 µM in series [6].
Consider `Cc1cc(C)c2c(=O)cc(C(=O)Nc3nc4ccc(F)cc4s3)oc2c1` [compound 68, Cc2cc(C)c1C(=O)C=C(Oc1c2)C(=O)NC4=Nc3ccc(F)cc3S4], for which the hemolysis at 1 h in series [3] was found to be 2.2%. Besides, the MIC in series [4] is over 128 µg/mL. In addition, the “qualitative score on solid medium” value stood at 3 in series [5] (1 μg/mL compound in agar); 3 in series [5] (2 μg/mL compound in agar); 1 in series [5] (4 μg/mL compound in agar); 1 in series [5] (8 μg/mL compound in agar); 1 in series [5] (16 μg/mL compound in agar). Further, the IC50 in series [1] (setting [7]) was 0.91 µM; in series [6], over 348 µM.
The molecule `COc1ccc(Br)c(/C=N/NC(=O)COc2ccc(-c3ccccc3)cc2)c1` [compound 69, COc3ccc(Br)c(/C=N/NC(=O)COc1ccc(cc1)c2ccccc2)c3] had a hemolysis at 1 h in series [3] of 4.1%. Further, the MIC in series [4] was over 128 µg/mL. The “qualitative score on solid medium” value in series [5] (1 μg/mL compound in agar), in series [5] (2 μg/mL compound in agar), in series [5] (4 μg/mL compound in agar), in series [5] (8 μg/mL compound in agar) and in series [5] (16 μg/mL compound in agar) was 0 throughout. Also, the IC50 in series [1] (setting [7]) was 0.05 µM; in series [6] it was over 291 µM.
In series [3], `O=C(/C=C/c1ccccc1)Nc1ccc(C(=O)Nc2nccs2)cc1` [compound 70, O=C(/C=C/c1ccccc1)Nc2ccc(cc2)C(=O)NC3=NC=CS3] came in with a hemolysis at 1 h of 17.6%. The minimal inhibitory concentration (MIC) in series [4] is over 128 µg/mL. Besides, the “qualitative score on solid medium” value worked out at 3 in series [5] (1 μg/mL compound in agar); 1 in series [5] (2 μg/mL compound in agar); 0 in series [5] (4 μg/mL compound in agar); 0 in series [5] (8 μg/mL compound in agar); 0 in series [5] (16 μg/mL compound in agar). Moreover, the IC50 in series [1] (setting [7]) is 1.1 µM; in series [6], over 367 µM.
Consider `CC12CC3(C)CC(C(=O)O)(C1)CC(C(=O)O)(C2)C3` [compound 73, CC12CC3(C)CC(C1)(CC(C2)(C3)C(O)=O)C(O)=O], for which the hemolysis at 1 h in series [3] is 2.8%. The MIC in series [4] was over 128 µg/mL. The “qualitative score on solid medium” value was found to be 4 in series [5] (1 μg/mL compound in agar); 3 in series [5] (2 μg/mL compound in agar); 3 in series [5] (4 μg/mL compound in agar); 3 in series [5] (8 μg/mL compound in agar); 2 in series [5] (16 μg/mL compound in agar). Further, the IC50 in series [1] (setting [7]) was 1.1 µM; in series [6], over 508 µM.
For `CCOc1ccc2nc(NC(=O)c3ccc4ncsc4c3)sc2c1` [compound 74, CCOc4ccc3N=C(NC(=O)c2ccc1N=CSc1c2)Sc3c4], in series [3], the hemolysis at 1 h is 26.9%. In addition, the MIC in series [4] is over 128 µg/mL. Moreover, the “qualitative score on solid medium” value in series [5] (1 μg/mL compound in agar) came out at 2; in series [5] (2 μg/mL compound in agar), 0; in series [5] (4 μg/mL compound in agar), 0; in series [5] (8 μg/mL compound in agar), 0; in series [5] (16 μg/mL compound in agar) it was 0. Also, the IC50 in series [1] (setting [7]) is 0.37 µM; in series [6], over 361 µM.
As for `CCOc1cccc(C(=O)Nc2ccc(-c3nc4ccccc4[nH]3)cc2)c1` [compound 79, CCOc1cccc(c1)C(=O)Nc2ccc(cc2)C4Nc3ccccc3N=4], the hemolysis at 1 h in series [3] is 40.6%. Moreover, the MIC in series [4] is over 128 µg/mL. The “qualitative score on solid medium” value in series [5] (1 μg/mL compound in agar), in series [5] (2 μg/mL compound in agar), in series [5] (4 μg/mL compound in agar) and in series [5] (8 μg/mL compound in agar) was 2 throughout. The IC50 was found to be 1.33 µM in series [1] (setting [7]) and 341 µM in series [6].
`CCCCNC(=O)NS(=O)(=O)c1cccs1` [compound 82, CCCCNC(=O)NS(=O)(=O)C1=CC=CS1] gave a hemolysis at 1 h in series [3] of 7.4%. Besides, the MIC in series [4] is over 128 µg/mL. For the same molecule, the “qualitative score on solid medium” value in series [5] (1 μg/mL compound in agar) is listed as 4; in series [5] (2 μg/mL compound in agar), 4; in series [5] (4 μg/mL compound in agar), 3; in series [5] (8 μg/mL compound in agar), 3; in series [5] (16 μg/mL compound in agar), 2. Moreover, the IC50 in series [1] (setting [7]) was 2.58 µM; in series [6], over 489 µM.
The molecule `O=C(O)c1cc(Br)ccc1F` [compound 166, OC(=O)c1cc(Br)ccc1F] yielded a hemolysis at 1 h in series [3] of 2.5%. Also, the MIC in series [4] is over 128 µg/mL. In addition, the IC50 is 1.3 µM in series [1] (setting [7]) and over 584 µM in series [6].
The matching figures for `CCN(CC)/C(N)=N\c1ccc(NC(=O)c2ccc(C(=O)Nc3ccc(/N=C(\N)N(CC)CC)cc3)cc2)cc1` [compound 170, CCN(CC)/C(/N)=N/c1ccc(cc1)NC(=O)c2ccc(cc2)C(=O)Nc3ccc(cc3)\N=C(\N)/N(CC)CC]: 1.9%, 8 µg/mL (≈ 14.7 µM), 2.2 µM and 102 µM.
The matching figures for `O=[N+]([O-])c1cnc2ccc(Cl)cc2c1O` [compound 182, [O-][N+](=O)c2cnc1ccc(Cl)cc1c2O]: 2.4%, over 128 µg/mL, 0.42 µM and 75.4 µM.
The matching figures for `O=C(CCCN1CCC(O)(c2ccc(Br)cc2)CC1)c1ccc(F)cc1` [compound 185, OC2(CCN(CCCC(=O)c1ccc(F)cc1)CC2)c3ccc(Br)cc3]: 4.5%, over 128 µg/mL, 0.85 µM and 16.5 µM.
On to `COC1C(OC(C)=O)CC(=O)OC(C)CC2OC2/C=C/C(=O)C(C)CC(CC=O)C1OC1OC(C)C(OC2CC(C)(O)C(OC(=O)CC(C)C)C(C)O2)C(N(C)C)C1O` (stereo not shown) [compound 186, COC4C(OC2OC(C)C(OC1CC(C)(O)C(OC(=O)CC(C)C)C(C)O1)C(C2O)N(C)C)C(CC=O)CC(C)C(=O)/C=C/C3OC3CC(C)OC(=O)CC4OC(C)=O], for which the MIC in series [4] was found to be 2 µg/mL (≈ 2.38 µM). In addition, the IC50 in series [1] (setting [7]) stood at 5.4 µM; in series [6], 8.54 µM.
On to `Cc1nc(O)n2ncc(Br)c2n1` [compound 187, CC2=NC1=C(Br)C=NN1C(O)=N2], for which the hemolysis at 1 h in series [3] was 2.5%. Besides, the MIC in series [4] was over 128 µg/mL. In addition, the IC50 in series [1] (setting [7]) was 0.16 µM; in series [6], over 559 µM.
For the molecule `C=CC1(C)CC(OC(=O)CSc2ccc(N)cc2)C2(C)C(C)CCC3(CCC(=O)C32)C(C)C1O` (stereo not shown) [compound 191, C=CC4(C)CC(OC(=O)CSc1ccc(N)cc1)C2(C)C(C)CCC3(CCC(=O)C23)C(C)C4O], in series [3], the hemolysis at 1 h is 2%. For the same molecule, the minimum inhibitory concentration (MIC) in series [4] is at most 0.06 µg/mL. The results for the IC50 in series [1] (setting [7]) and in series [6] were 3.22 µM and 35.8 µM, respectively.

The record behind these values is publication PMC8851646 (ACS Omega, 2022).
